# Bioassay records from PubChem BioAssay.
# Sampled rows, rich in hits. Any-hit rate of the full collection: about 1.6%.
# PAD4 FP inh: inhibitors of human PAD4; 330,000 compounds, 0.41% hits; inhibition, % at 6.36 µM; recombinant PAD4, RCA probe fluorescence polarization; Q9UM07;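 active = percent inhibition above a cutoff equal to the mean of all tested compounds plus 3 SD, cut at about 15% in these data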
# TDP2 inh: blocks human TDP2 phosphodiesterase activity; recombinant TDP2, T5PNP hydrolysis, p-nitrophenol absorbance 415 nm; 370,000 compounds, 0.34% hits; O95551; inhibition, % at 12.8 µM;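 active = inhibition above the mean of all tested compounds plus 3 SD, set per campaign, cut at about 25% in these data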
#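 System – recombinant human TDP2 · Quantity – TDP2 enzyme at 120 nM final · Doses – single concentration, 12.8 µM nominal, with 1% DMSO · Incubation – 2 h at 37 °C · Measured by – epi absorbance of p-nitrophenol freed from T5PNP by hydrolysis · Read-out – % inhibition relative to enzyme-containing and enzyme-free wells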
# SUMO HTRF inh: SUMOylation inhibition; 290,000 compounds, 0.36% hits; HTRF SUMOylation assay, SAE1/SAE2 + UBC9, in vitro; P63279; inhibition, % at 35 µM; in the data active = inhibition above about 50%, passing the limit was not always enough
# Target sequence (P63279 whole entry, looked up): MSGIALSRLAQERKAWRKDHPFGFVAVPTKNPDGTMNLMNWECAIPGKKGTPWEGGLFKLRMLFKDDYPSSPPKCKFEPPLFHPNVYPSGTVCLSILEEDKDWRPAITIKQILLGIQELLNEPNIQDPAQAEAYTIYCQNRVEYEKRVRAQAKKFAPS
# GASC-1 inh: inhibitors of human GASC-1 (JMJD2C) demethylase; inhibition, % at 2.35 µM; 330,000 compounds, 0.069% hits; GST-JMJD2C(1-420) H3K9me3 demethylation, DELFIA europium; Q9H3R0;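 active = more than half of a compound's replicate wells show inhibition beyond 50%, single wells judged on their own value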;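 also: signal counts dimethyl H3K9 product captured on neutravidin plate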
# GSTO1 inh: blocks human GSTO1 in RBBP9 counter-screen; P78417; recombinant GSTO1, activity-based probe fluorescence polarization; inhibition, % at 5.96 µM; 300,000 compounds, 1.1% hits; AID 1974;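 active = inhibition above the campaign mean inhibition plus 3 SD, cut at about 35% in these data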
# Target sequence (P78417 whole entry, looked up): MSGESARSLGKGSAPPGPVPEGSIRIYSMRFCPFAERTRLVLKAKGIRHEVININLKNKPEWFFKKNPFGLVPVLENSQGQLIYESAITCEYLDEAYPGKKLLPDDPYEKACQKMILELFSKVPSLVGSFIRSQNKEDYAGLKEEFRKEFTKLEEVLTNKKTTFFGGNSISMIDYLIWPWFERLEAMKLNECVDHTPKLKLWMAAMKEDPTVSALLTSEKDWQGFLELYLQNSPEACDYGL
# Apaf1 inhib: human Apaf-1 inhibition; reconstituted apoptosome caspase-3 activity, DEVD-Rh110 fluorescence; 330,000 compounds, 0.71% hits; inhibition, % at 20 µM; active = inhibition of at least 40% at 20 µM
#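 Medium: Hepes buffer, pH 7.5 / System: biochemical Apaf-1 apoptosome reconstitution / Measured by: Rh110 fluorescence, excitation 480 nm, emission 540 nm / Times: compound with Apaf-1, dATP, procaspase-3 30 min, then 50 min reaction, room temperature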
# Apaf-1 inh conf2: confirmation of Apaf-1 inhibitors | shares compounds with Apaf1 inhib | reconstituted apoptosome, caspase-3 DEVD-Rh110 fluorescence | inhibition, % at 20 µM | 1,800 compounds, 25% hits;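 active = mean inhibition of at least 40% at 20 µM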
# Rh110 quench: counter-screen for Apaf-1 inhibitors: fluorescence interference | Rh110 fluorescence interference, quenched caspase reaction | 1,800 tested, under 10 active | shares compounds with Apaf1 inhib | activation (fluorescence interference), % at 20 µM;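 active = signal rise of 40% or more at 20 µM, treated as a fluorescence artifact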
# Apaf1 inh interf: Apaf-1 inhibitor counter-screen fluorescence artifact. shares compounds with Apaf1 inhib. fluorescence interference counterscreen, Apaf-1 assay format. IC50, µM. 460 tested, under 10 active; call rule not given here
# Numbers stand for hits; . = inactive; ? = inconclusive; / = no result shown.
SMILES,PAD4 FP inh,TDP2 inh,SUMO HTRF inh,GASC-1 inh,GSTO1 inh,Apaf1 inhib,Apaf-1 inh conf2,Rh110 quench,others
Cc1cccc(N(Cc2ccccc2)C(=O)C2CCN(C(=O)c3ccccc3C)CC2)c1,.,.,/,.,/,48.5,.,.,
COc1ccc(NC(=O)N2CCC(c3nc4ccc(Cl)cc4[nH]3)CC2)cc1OC,/,.,/,/,/,/,/,/,
O=C([C@@H]1C[C@H]1c1ccccc1)N1CC[C@H]2[C@H](CCCN2Cc2ccccc2)C1,/,.,/,/,/,/,/,/,
C=CCn1c(COc2ccc(C)cc2)nnc1SCC(=O)Nc1cc(Cl)cc(Cl)c1,/,.,/,/,/,/,/,/,
Oc1c(Br)cc(Br)cc1C=Nc1ccc2[nH]ncc2c1,.,.,.,.,.,84,.,.,
COc1cccc2c1C(=O)c1c(O)c3c(c(O)c1C2=O)C[C@@](O)(C(=O)CO)C[C@@H]3OC1CC(N)C(O)C(C)O1 (stereo partly drawn),/,.,/,/,/,/,/,/,
Cn1c(C(=O)NCCN2CCCCCC2)cc2c(=O)n(C)c3ccccc3c21,.,.,.,.,.,43,.,.,
OCCN1CCN(CCCN2c3ccccc3Sc3ccc(C(F)(F)F)cc32)CC1,.,.,.,.,.,48,.,.,
O=C(Nc1nc2ncccn2c1-c1ccc(C(F)(F)F)cc1)c1ccccc1,/,.,/,/,/,/,/,/,
CC[C@H](CCCCCC#N)CCC(=O)N(c1ccccc1)c1ccccc1,/,.,/,/,/,/,/,/,
CC1=NN(c2ccc(S(=O)(=O)O)cc2Cl)C(=O)C1,.,.,83.1,.,.,66.2,.,.,
CCCCCCc1cc2cc(C(=O)Nc3ccccc3OC)c(=O)oc2cc1O,.,.,.,.,.,.,/,/,
Cc1cc(N(CCO)CCO)ccc1N=Nc1cc(F)ccc1F,.,.,.,.,.,40.4,.,.,
Cc1cccc(CNC(=S)OC2CCC23CCC(c2ccccc2)CC3)c1 (stereo not drawn),/,.,/,/,/,/,/,/,
c1coc(-c2cnc3ccccc3n2)c1,/,.,/,/,/,/,/,/,
O=C(NCc1ccc2[nH]c3c(c2c1)CCCC3)c1ccc(S(=O)(=O)N2CCOCC2)cc1,.,.,.,.,.,.,/,/,
CCN1Cc2nnn(Cc3ccc(C)cc3)c2-c2ccccc2S1(=O)=O,/,.,/,/,/,/,/,/,
CCOc1ccccc1OCCCC(=O)N1CCN(S(=O)(=O)c2cccc(F)c2)CC1,.,.,.,.,.,.,/,/,
COc1ccc(C2C(C(=O)N3CCN(C=O)CC3)CC(=O)N2c2ccc(OC)cc2)cc1 (stereo not drawn),/,.,/,/,/,/,/,/,
CCOc1ccccc1/C=N/NC(=O)c1cccc(S(=O)(=O)N(CC)CC)c1,.,.,.,.,.,.,/,/,
CC1CC2(CCCCC2)N2C(=O)C(=O)c3cccc1c32 (stereo not drawn),.,.,.,.,.,41.0,40.7,.,Apaf1 inh interf=.
CC(=O)OC12CCCN(C1)/C(=C/c1cccc(N(C)C)c1)C2 (stereo not drawn),/,.,/,/,/,/,/,/,
CNC[C@@H]1Oc2ccc(NS(=O)(=O)c3ccc(Cl)cc3)cc2C(=O)N([C@H](C)CO)C[C@@H]1C,.,.,/,.,/,45,.,.,
CC(C)CNC(=O)C1CSCCS(=O)(=O)N1Cc1ccc(F)cc1 (stereo not drawn),/,.,/,/,/,/,/,/,
c1ccc(Cn2c(SC3CCCCC3)nnc2-c2cccnc2)cc1,/,.,/,/,/,/,/,/,
SMILES,PAD4 FP inh,TDP2 inh,SUMO HTRF inh,GASC-1 inh,GSTO1 inh,Apaf1 inhib,Apaf-1 inh conf2,Rh110 quench,others
COc1ccc(-n2c(N)c(C(=O)NCC3CCCO3)c3nc4ccccc4nc32)c(OC)c1 (stereo not drawn),.,73.5,.,.,.,65.8,.,.,
CCN1C(Nc2ccccc2)=NC[C@@H]1Cc1ccccc1,.,.,.,.,.,.,/,/,
COC(=O)c1cc2c(c3c4cc(C)ccc4n(C(=O)c4ccccc4)c13)C(=O)N(Cc1ccccc1)C2,/,.,/,/,/,/,/,/,
Cc1ccc(C(=O)NCC(=O)N2CCCCCCC2)cc1,.,.,/,.,/,61,.,.,
O=C(CC1Nc2ccccc2NC1=O)Nc1cc(Cl)cc(Cl)c1 (stereo not drawn),.,.,.,.,.,.,/,/,
O=C(c1ccccc1)c1ccc2nc(-c3ccco3)c(-c3ccco3)nc2c1,.,.,95.3,.,60.2,40.6,.,.,
O=C(COc1ccc2ccc(=O)oc2c1)Nc1ccc(N2CCCCC2)cc1,.,.,/,.,/,47,.,.,
CN1CCN(c2ccc(NC(=O)COc3ccccc3)cc2Cl)CC1,/,.,.,.,/,49.5,.,.,
Cc1ccc(C(=O)Nc2nnc(CC(=O)N/N=C/c3ccncc3)s2)cc1,.,.,.,.,.,.,/,/,
CN(C)/C=N/c1nc2nccc(-c3ccccn3)n2n1,.,.,?,.,.,.,/,/,
O=C(NCC(c1ccco1)N1CCCC1)c1cccc(S(=O)(=O)Nc2ccc(Br)cc2)c1 (stereo not drawn),.,.,.,.,.,59,42,.,Apaf1 inh interf=.
COc1cccc2nc3cc(C)c(C)cc3nc12,.,.,.,.,48,84,.,.,
Cc1cc(C(=O)O[C@@H]2CCC[C@]3(C(=O)N(Cc4ccccc4)c4ccccc43)[C@H]2NC(=O)CCc2ccccc2)no1,/,.,/,/,/,/,/,/,
COc1cc([N+](=O)[O-])cc(/C=N/NC(=O)C(C)Nc2cccc3ccccc23)c1O (stereo not drawn),.,.,.,.,.,93,.,.,
COc1ccccc1N1CCN(C(=O)c2ccc3c(Cl)c4c(nc3c2)CCCC4)CC1,.,/,.,.,.,41.2,.,.,
Cc1cccc(-c2cc3c(nn2)-c2ccccc2C3=O)c1,.,.,.,.,.,91,.,.,
Cc1ccc(-c2cn3nc(C)c(C)nc3n2)cc1,.,.,.,.,.,.,/,/,
Oc1c(Br)cc(Br)cc1C=Nc1cccnc1,.,.,.,.,.,79,.,.,
CC1CC(C)(C)CC2(C1)NC(=O)N(CC(=O)Nc1ccc3[nH]c(=O)[nH]c3c1)C2=O (stereo not drawn),.,.,/,.,/,44.3,.,.,
CCCCCCCCN1C(=O)N2Cc3cc(OC)ccc3C2CS1(=O)=O (stereo not drawn),/,.,/,/,/,/,/,/,
O=C(CCC1CCCCC1)NCCN1C2=NC[C@@H](Cc3ccccc3)N2C[C@H]1Cc1ccc(O)cc1,.,.,.,?,.,45.1,.,.,
